Molecules are shown by their SMILES. pIC50: −log10 of the molar value. In brackets after ≈: the same amount, converted by molar mass. Numbered stars: 1 amine (or outer) side, 2 acyl side, 3 side chain; on linkers, the order of the positions; unused ones are H or OH. Bridge positions count the residues as written; N and C are the ends. Square brackets hold non-standard residues; d marks the D form. Peptide text beside a SMILES is read from it. I, II: the chains in the order shown. Actinocin(1to9) = Cc1c2oc3c(C)ccc(C(=O)[*:2])c3nc-2c(C(=O)[*:1])c(N)c1=O; NMeV = CN[C@H](C(=O)O)C(C)C; Sar = CNCC(=O)O

Test [1] relates to RAW264.7. Put plainly: Antiinflammatory activity in LPS-stimulated mouse RAW264.7 cells assessed as effect on TNFalpha formation pretreated 1 hr before LPS challenge measured after 24 hrs. It is filed as functional, cell-based. A digest of the protocol:
(§1)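 Medium from RAW 264.7 macrophages (2 × 10⁵ cells/well, adhered overnight) pretreated 1 h at 37 °C with drug or 0.5% DMSO vehicle and then given 1 µg/mL LPS (E. coli 0111:B4) for 24 h. Supernatant stored at -70 °C, and TNF-α quantified by ELISA kit per manufacturer. Mean ± SEM, n = 3.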

Test [2] deals with RAW264.7. Put plainly: Antiinflammatory activity in LPS-stimulated mouse RAW264.7 cells assessed as effect on TNFalpha formation at 30 uM pretreated 1 hr before LPS challenge measured after 24 hrs. The format is functional. A digest of the protocol:
as §1

The test system of the next test is HepG2. Put plainly: Cytotoxicity against human HepG2 cells by MTT assay. The format is functional. The settings on record: read-out: ED50 (the source's name). A digest of the protocol: (§2)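 Human lines from ATCC grown in DMEM with 10% FBS, 2 mM L-glutamine, penicillin and streptomycin, plus 10 mM HEPES pH 7.3 for the assay. (1-3) × 10³ cells/well, 6 h attachment, then drug exposure for 6 days at 37 °C. MTT added for 4 h, cells lysed in 10% SDS/0.01 M HCl, A550 read. Death calculated as percent MTT inhibition.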

Test [3] is described as follows: Cytotoxicity against human Hep3B cells by MTT assay. The settings on record: read-out: ED50 (the source's name). The format is functional, Hep 3B2. A digest of the protocol:
as §2

A further test relates to HCT-116. Put plainly: Cytotoxicity against human HCT116 cells by MTT assay. The format is functional. The settings on record: read-out: ED50 (the source's name). A digest of the protocol: (§3)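 Cells grown in DMEM with 10% FBS plus antibiotics; assay medium supplemented with 10 mM HEPES pH 7.3, 37 °C CO2 incubator. (1-3) × 10³ cells/100 µL seeded, 6 h attachment, drug exposure 6 days. MTT added for 4 h at 37 °C, cells lysed in 10% SDS/0.01 M HCl, A550 read; cell death expressed as % MTT inhibition versus cell-only and medium-blank wells.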

The subject of another test is HT-29. The experiment in a line: Cytotoxicity against human HT-29 cells by MTT assay. It is filed as functional. The settings on record: read-out: ED50 (the source's name). A digest of the protocol: as §3
A short description of test [4]: Cytotoxicity against mouse 212 cells by MTT assay. It is filed as functional. The settings on record: read-out: ED50 (the source's name). A digest of the protocol:
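Ha-ras-inducible NIH/3T3-derived 212 cells maintained in MEM alpha with 10% FBS and antibiotics, with 10 mM HEPES pH 7.3 added for the assay. Seeded at (1-3) × 10³ cells/well, allowed 6 h to attach, then exposed to drug 6 days at 37 °C. MTT pulse 4 h, SDS/HCl lysis, absorbance at 550 nm. Cell death expressed as percent MTT inhibition.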

A further test deals with Ca-Ski. The experiment in a line: Cytotoxicity against human CaSKi cells by MTT assay. It is filed as functional. The settings on record: read-out: ED50 (the source's name). A digest of the protocol:
as §2

The test system of another test is SiHa. The experiment in a line: Cytotoxicity against human SiHa cells by MTT assay. It is filed as functional. The settings on record: for EC50: Homo sapiens, SiHa, read-out: ED50 (the source's name). A digest of the protocol:
as §2

The test system of test [5] is RAW264.7. Put plainly: Antiinflammatory activity in LPS-stimulated mouse RAW264.7 cells assessed as effect on TNFalpha formation at 0.3 uM pretreated 1 hr before LPS challenge measured after 24 hrs. It is filed as functional. A digest of the protocol: as §1
Test [6] relates to RAW264.7. Put plainly: Antiinflammatory activity in LPS-stimulated mouse RAW264.7 cells assessed as effect on NO production at 1 uM pretreated 1 hr before LPS challenge measured after 24 hrs. It is filed as functional. A digest of the protocol: (§4)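 RAW 264.7 cells in DMEM with 10% FBS and antibiotics, 2 × 10⁵ cells/well, adhered overnight. Pretreated 1 h at 37 °C with drug or vehicle (final DMSO 0.5%), then stimulated with 1 µg/mL E. coli 0111:B4 LPS for 24 h. Medium nitrite measured by Griess reaction (sulfanilamide, HCl, naphthylethylenediamine, 10 min room temperature, A550) against a NaNO2 standard curve. Mean ± SEM, n = 3.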

The test system of test [7] is RAW264.7. Put plainly: Antiinflammatory activity in LPS-stimulated mouse RAW264.7 cells assessed as effect on TNFalpha formation at 0.1 uM pretreated 1 hr before LPS challenge measured after 24 hrs. It is filed as functional. A digest of the protocol:
as §1

Test [8] can be described thus: Cytotoxicity against human MCF7-ras cells by MTT assay. It is filed as functional. The settings on record: read-out: ED50 (the source's name). A digest of the protocol: as §3
For the next test, the system named is MCF7. Put plainly: Cytotoxicity against human MCF7 cells by MTT assay. The format is functional. The settings on record: read-out: ED50 (the source's name). A digest of the protocol: as §3
The subject of test [9] is RAW264.7. Put plainly: Antiinflammatory activity in LPS-stimulated mouse RAW264.7 cells assessed as effect on NO production at 0.3 uM pretreated 1 hr before LPS challenge measured after 24 hrs. It is filed as functional. A digest of the protocol:
as §4

Test [10] concerns RAW264.7. The experiment in a line: Antiinflammatory activity in LPS-stimulated mouse RAW264.7 cells assessed as effect on NO production at 3 uM pretreated 1 hr before LPS challenge measured after 24 hrs. The format is functional. A digest of the protocol: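 RAW 264.7 cells at 2 × 10⁵ per well in DMEM/10% FBS, adhered overnight. Pretreated 1 h at 37 °C with drug or vehicle (DMSO fixed at 0.5% final), then LPS (E. coli 0111:B4) 1 µg/mL for 24 h. Medium nitrite measured by Griess reaction (10 min RT, A550) against NaNO2 standard curve; mean ± SEM, n = 3, compared with control.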

The test system of test [11] is RAW264.7. Put plainly: Antiinflammatory activity in LPS-stimulated mouse RAW264.7 cells assessed as effect on NO production at 10 uM pretreated 1 hr before LPS challenge measured after 24 hrs. It is filed as functional. A digest of the protocol:
as §4

For test [12], the system named is RAW264.7. Put plainly: Antiinflammatory activity in LPS-stimulated mouse RAW264.7 cells assessed as effect on NO production at 30 uM pretreated 1 hr before LPS challenge measured after 24 hrs. It is filed as functional. A digest of the protocol: as §4
In test [13] the test system is RAW264.7. Put plainly: Antiinflammatory activity in LPS-stimulated mouse RAW264.7 cells assessed as effect on NO production pretreated 1 hr before LPS challenge measured after 24 hrs. The format is functional, cell-based. A digest of the protocol:
as §4

Turning to `C[C@@H]1C[C@H]2[C@@H]3CCC4=CC(=O)C=C[C@]4(C)[C@@]3(F)[C@@H](O)C[C@]2(C)[C@@]1(O)C(=O)CO` [DEXAMETHASONE], the pIC50 in the test on RAW264.7 [1] is 6.15.

Turning to `COc1cc2c(O[C@@H]3OC[C@](O)(CO[C@@H]4OC[C@@H](O)[C@H](O)[C@H]4O)[C@H]3O[C@H]3OC[C@@H](O)[C@@H](O)[C@@H]3O)c3c(c(-c4ccc5c(c4)OCO5)c2cc1OC)C(=O)OC3`, the inhibition at 30 µM in the test with RAW264.7 [2] was 18.7%.

Take `O=c1[nH]cc(F)c(=O)[nH]1` [FLUOROURACIL]: the EC50 is 0.033 µg/mL (≈ 0.254 µM) in the test with HepG2, 0.0715 µg/mL (≈ 0.55 µM) in [3], 0.48 µg/mL (≈ 3.69 µM) in the test on HCT-116 and 0.074 µg/mL (≈ 0.569 µM) in the test on HT-29.

For the molecule `COc1cc2c(O[C@@H]3OC[C@](O)(CO)[C@H]3O[C@H]3OC[C@@H](O)[C@@H](O)[C@@H]3O)c3c(c(-c4ccc5c(c4)OCO5)c2cc1OC)C(=O)OC3`, the EC50 was 3.9 µg/mL (≈ 6.05 µM) with HepG2, 3.1 µg/mL (≈ 4.81 µM) in test [3], 6.7 µg/mL (≈ 10.4 µM) in the test with HT-29 and 3.1 µg/mL (≈ 4.81 µM) in test [4].

Regarding `Cc1c2oc3c(C)ccc(C(=O)N[C@@H]4C(=O)N[C@H](C(C)C)C(=O)N5CCC[C@H]5C(=O)N(C)CC(=O)N(C)[C@@H](C(C)C)C(=O)O[C@@H]4C)c3nc-2c(C(=O)N[C@@H]2C(=O)N[C@H](C(C)C)C(=O)N3CCC[C@H]3C(=O)N(C)CC(=O)N(C)[C@@H](C(C)C)C(=O)O[C@@H]2C)c(N)c1=O` [DACTINOMYCIN] (I: T[dV]P[Sar][NMeV] / II: T[dV]P[Sar][NMeV]; ester I:1-I:C, II:1-II:C; linker I:N-II:N via Actinocin(1to9)), in the test on Ca-Ski, the EC50 amounted to 0.0019 µg/mL (≈ 0.00151 µM). In the test on SiHa, this molecule returned an ED50 of 8.1 ×10⁻⁴ ug/ml.

As to `COc1cc2c(O[C@@H]3OC[C@](O)(CO[C@@H]4OC[C@@H](O)[C@H](O)[C@H]4O)[C@H]3O[C@H]3OC[C@@H](O)[C@@H](O[C@@H]4OC[C@](O)(CO)[C@H]4O)[C@@H]3O)c3c(c(-c4ccc5c(c4)OCO5)c2cc1OC)C(=O)OC3`, in the test with RAW264.7 [2], the inhibition at 30 µM was -26%.

For `COc1cc2c(OC)c3c(c(-c4ccc5c(c4)OCO5)c2cc1OC)C(=O)OC3` [JUSTICIDIN A], the EC50 with HepG2 worked out at 0.02 µg/mL (≈ 0.0507 µM); in [3], 0.029 µg/mL (≈ 0.0735 µM); with Ca-Ski, 0.003 µg/mL (≈ 0.00761 µM); in the test with SiHa, 0.0074 µg/mL (≈ 0.0188 µM); in [8], 0.074 µg/mL (≈ 0.188 µM); in the test on MCF7, 0.39 µg/mL (≈ 0.989 µM). In addition, the EC50 in [4] is 0.0227 µg/mL (≈ 0.0576 µM). In addition, the inhibition at 0.3 µM in the test on RAW264.7 [5] was -158%; with RAW264.7 [9] it was 20.3%. Besides, in the test with RAW264.7 [6], the inhibition at 1 µM was 19.8%. Further, the inhibition at 0.1 µM in the test on RAW264.7 [7] was -6%.

As to `COc1cc2c(O[C@@H]3OC[C@](O)(CO)[C@H]3O)c3c(c(-c4ccc5c(c4)OCO5)c2cc1OC)C(=O)OC3` [TUBERCULATIN], the EC50 in the test on HepG2 was 0.04 µg/mL (≈ 0.0781 µM); in [3], 0.014 µg/mL (≈ 0.0273 µM); with SiHa, 0.12 µg/mL (≈ 0.234 µM); with HCT-116 it was 0.28 µg/mL (≈ 0.546 µM); in [8], 0.09 µg/mL (≈ 0.176 µM); in the test on HT-29, 0.29 µg/mL (≈ 0.566 µM). Also, the EC50 with MCF7 was determined as 0.97 µg/mL (≈ 1.89 µM). In the test on RAW264.7 [10], the inhibition at 3 µM came out at 16.9%.

Consider `COc1cc2c(O)c3c(c(-c4ccc5c(c4)OCO5)c2cc1OC)C(=O)OC3` [DIPHYLLIN], for which the EC50 came to 0.4 µg/mL (≈ 1.05 µM) in the test on HepG2; 3.6 µg/mL (≈ 9.46 µM) in test [3]; 0.8 µg/mL (≈ 2.1 µM) in the test with HCT-116; 2.5 µg/mL (≈ 6.57 µM) in the test with HT-29; 2.7 µg/mL (≈ 7.1 µM) in test [4]. Further, the inhibition at 10 µM in the test with RAW264.7 [11] was -28.4%. For the same molecule, the values for the inhibition at 30 µM in the test with RAW264.7 [12] and in the test on RAW264.7 [2] were -0.5% and -22.2%, respectively.

Turning to `CC(=N)NCc1cccc(CN)c1` [1400W], in the test with RAW264.7 [13], the pIC50 is 5.51.

(Values after ChEMBL document CHEMBL1148106, “Potent cytotoxic lignans from Justicia procumbens and their effects on nitric oxide and tumor necrosis factor-alpha production in mouse macrophages” (J Nat Prod, 2002).)
